This is an account of results in ChEMBL document CHEMBL4428038, “Overcoming chloroquine resistance in malaria: Design, synthesis and structure-activity relationships of novel chemoreversal agents” (Eur J Med Chem, 2016).

pEC50, pIC50: −log10 of the molar value. Converted amounts (≈) assume the structure as drawn. The source made the active and inactive calls. No cut-off for these calls is given here.

Data set [1] can be described thus: Solubility of compound in DMSO at 10 uM. It counts as physicochemical. The essentials:
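Solubility judged under the probe-3 uptake assay conditions. DMSO stocks were stored in aliquots and diluted to working concentration with PBS, protected from light. The compound was added to K1 parasite cultures (2.5% hematocrit, late-ring/early-trophozoite stage) with 6 of fluorescent CQ probe and incubated for 10 h at 37 °C.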

Data set [2] relates to T1, Chloroquine resistance transporter (Plasmodium falciparum), Q9N623 [K76T].
T1 sequence (whole entry): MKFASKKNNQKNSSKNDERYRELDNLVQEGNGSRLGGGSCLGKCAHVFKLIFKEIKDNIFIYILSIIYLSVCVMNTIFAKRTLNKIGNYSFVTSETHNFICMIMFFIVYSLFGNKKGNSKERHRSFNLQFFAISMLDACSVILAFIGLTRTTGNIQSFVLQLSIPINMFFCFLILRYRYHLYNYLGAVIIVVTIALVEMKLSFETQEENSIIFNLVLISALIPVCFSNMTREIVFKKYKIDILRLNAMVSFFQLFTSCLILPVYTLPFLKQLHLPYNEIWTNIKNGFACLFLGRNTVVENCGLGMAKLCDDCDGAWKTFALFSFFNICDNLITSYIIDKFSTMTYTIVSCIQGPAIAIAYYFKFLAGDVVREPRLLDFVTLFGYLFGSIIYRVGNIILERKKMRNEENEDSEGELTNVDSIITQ
Description: Inhibition of CRT K76T mutant in chloroquine/artemisinin-resistant Plasmodium falciparum ARS233 assessed as reversal of chloroquine resistance by measuring reduction in chloroquine IC50 at 500 nM relative to chloroquine alone.

Data set [3] concerns Plasmodium falciparum. Description: Intrinsic antimalarial activity against intermediate chloroquine-resistant Plasmodium falciparum 7G8 isolate MRA-154 harboring CRT SVMNT haplotype mutant assessed as reduction in parasite viability at 500 nM. It counts as functional, organism-based.
Data set [4] in a line: Permeability of compound incubated for 6 hrs at pH 7.4 by PAMPA. It counts as ADME. Particulars: read-out: Peff. On the technique in general: PAMPA measures passive passage across an artificial lipid membrane.
The test system of data set [5] is Plasmodium falciparum K1. In words: Inhibition of CRT CVIET haplotype mutant in chloroquine-resistant Plasmodium falciparum K1 isolate MRA-159 assessed as reversal of chloroquine resistance by measuring reduction in chloroquine IC50 at 500 nM relative to chloroquine alone.
Data set [6] deals with Plasmodium falciparum. Description: Intrinsic antimalarial activity against chloroquine-sensitive Plasmodium falciparum HB3 isolate MRA-155 assessed as reduction in parasite viability at 500 nM. It counts as functional, organism-based.
Data set [7] has as its system Plasmodium falciparum. Description: Intrinsic antimalarial activity against chloroquine/artemisinin-resistant Plasmodium falciparum NHP4773 harboring CRT K76T mutant assessed as reduction in parasite viability at 500 nM. It counts as functional, organism-based.
The test system of data set [8] is Plasmodium falciparum. Description: Intrinsic antimalarial activity against chloroquine-resistant Plasmodium falciparum Dd2 isolate MRA-156 harboring CRT K76T mutant assessed as reduction in parasite viability at 500 nM. It counts as functional, organism-based.
Data set [9] has as its system Plasmodium falciparum K1. Description: Inhibition of CRT CVIET haplotype mutant in Plasmodium falciparum K1 isolate MRA-159 infected in erythrocytes assessed as chloroquine-coumarin probe accumulation at 10 uM after 10 hrs by Hoechst 33342 staining based flow cytometry (reference value: 35.57 +/- 3.84%). It counts as cell-based. Further details: scale not given: the % may be the effect or the level left. The essentials:
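Infected erythrocyte cultures at 2.5% hematocrit and 7–12% parasitemia, synchronized to late-ring/early-trophozoite stage, were incubated with chloroquine-coumarin probe plus test agent for 10 h at 37 C. Cells were then washed, resuspended in PBS and read by flow cytometry (405 nm excitation, 450/50 filter). Hoechst-stained duplicate wells set parasitemia. Uptake = % infected erythrocytes fluorescent. Controls: PBS (negative), desipramine and parent compound (positive). ≥3 independent experiments; mean ± SEM.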

A short description of data set [10]: Permeability of compound incubated for 16 hrs at pH 7.4 by PAMPA. It counts as ADME. As to conditions: read-out: Peff.
The subject of data set [11] is Plasmodium falciparum. Description: Intrinsic antimalarial activity against chloroquine-resistant Plasmodium falciparum NHP4559 harboring CRT K76T mutant assessed as reduction in parasite viability at 500 nM. It counts as functional, organism-based.
For data set [12], the system named is Plasmodium falciparum 7G8. In words: Inhibition of CRT SVMNT haplotype mutant in intermediate chloroquine-resistant Plasmodium falciparum 7G8 isolate MRA-154 t assessed as reversal of chloroquine resistance by measuring reduction in chloroquine IC50 at 500 nM relative to chloroquine alone.
Data set [13] is described as follows: Resistance index, ratio of chloroquine IC50 for intermediate chloroquine-resistant Plasmodium falciparum 7G8 isolate MRA-154 CRT SVMNT haplotype mutant to chloroquine IC50 for chloroquine-sensitive Plasmodium falciparum 3D7 isolate MRA-102 at 500 nM. The essentials:
(§1)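 Chloroquine IC50 was measured with the chemoreversal agent fixed at 500 nM in K1 or 7G8 and in sensitive 3D7 (means, n = 3). The resistance ratio is the chloroquine IC50 in K1 or 7G8 divided by the chloroquine IC50 in 3D7.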

Data set [14] deals with T1, Chloroquine resistance transporter (Plasmodium falciparum), Q9N623 [K76T]. In words: Inhibition of CRT K76T mutant in chloroquine-resistant Plasmodium falciparum NHP4559 assessed as reversal of chloroquine resistance by measuring reduction in chloroquine IC50 at 500 nM relative to chloroquine alone.
The test system is the same in data set [15]. In words: Inhibition of CRT K76T mutant in chloroquine/artemisinin-resistant Plasmodium falciparum NHP4773 assessed as reversal of chloroquine resistance by measuring reduction in chloroquine IC50 at 500 nM relative to chloroquine alone.
In data set [16] the test system is Plasmodium falciparum. Description: Intrinsic antimalarial activity against chloroquine/artemisinin-resistant Plasmodium falciparum ARS233 harboring CRT K76T mutant assessed as reduction in parasite viability at 500 nM. It counts as functional, organism-based.
A short description of data set [17]: Aqueous kinetic solubility of compound in pH 7.4 solution incubated for 24 hrs. It counts as physicochemical. As to conditions: for solubility kinetic at 24 h: aqueous solution pH 7.4, pH 7.4, read-out: Kinetic_solubility.
Data set [18] concerns Plasmodium falciparum. Description: Intrinsic antimalarial activity against chloroquine/artemisinin-resistant Plasmodium falciparum ARS272 harboring CRT K76T mutant assessed as reduction in parasite viability at 500 nM. It counts as functional, organism-based.
Data set [19] relates to Plasmodium falciparum. In words: Intrinsic antimalarial activity against chloroquine-sensitive Plasmodium falciparum 3D7 isolate MRA-102 assessed as reduction in parasite viability at 500 nM. It counts as functional, organism-based.
Data set [20] relates to Plasmodium falciparum. Description: Intrinsic antimalarial activity against chloroquine-resistant Plasmodium falciparum K1 isolate MRA-159 harboring CRT CVIET haplotype mutant assessed as reduction in parasite viability at 500 nM. It counts as functional, organism-based.
The test system of data set [21] is Plasmodium falciparum. In words: Potentiation of chloroquine-induced antimalarial activity against chloroquine-sensitive Plasmodium falciparum HB3 isolate MRA-155 assessed as reduction in chloroquine IC50 at 500 nM relative to chloroquine alone. It counts as functional.
A short description of data set [22]: Inhibition of CRT CVIET haplotype mutant in Plasmodium falciparum K1 isolate MRA-159 infected in erythrocytes assessed as reversal of chloroquine resistance by measuring reduction in chloroquine IC50 by Hoechst 33342 staining based flow cytometry. It counts as cell-based. The essentials:
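Chloroquine IC50 was determined in the presence of a fixed 500 nM chemoreversal agent, against chloroquine alone. The RMI is the ratio of chloroquine IC50 with agent to chloroquine IC50 alone. Mean of n = 3; two-tailed t test versus chloroquine without agent.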
(In general: A flow cytometer gives signals particle by particle.)

For data set [23], the system named is T1, Chloroquine resistance transporter (Plasmodium falciparum), Q9N623 [K76T]. In words: Inhibition of CRT K76T mutant in chloroquine-resistant Plasmodium falciparum Dd2 isolate MRA-156 assessed as reversal of chloroquine resistance by measuring reduction in chloroquine IC50 at 500 nM relative to chloroquine alone.
Data set [24] concerns Plasmodium falciparum. In words: Potentiation of chloroquine-induced antimalarial activity against chloroquine-sensitive Plasmodium falciparum 3D7 isolate MRA-102 assessed as reduction in chloroquine IC50 at 500 nM relative to chloroquine alone. It counts as functional.
A short description of data set [25]: Resistance index, ratio of chloroquine IC50 for chloroquine-resistant Plasmodium falciparum K1 isolate MRA-159 CRT CVIET haplotype mutant to chloroquine IC50 for chloroquine-sensitive Plasmodium falciparum 3D7 isolate MRA-102 at 500 nM. The essentials:
as §1

Data set [26] has as its system T1, Chloroquine resistance transporter (Plasmodium falciparum), Q9N623 [K76T]. In words: Inhibition of CRT K76T mutant in chloroquine/artemisinin-resistant Plasmodium falciparum ARS272 assessed as reversal of chloroquine resistance by measuring reduction in chloroquine IC50 at 500 nM relative to chloroquine alone.
The nature of data set [27]: Therapeutic index, ratio of IC50 for TAMH to EC50 for chloroquine-resistant Plasmodium falciparum K1 isolate MRA-159 CRT CVIET haplotype mutant. It counts as toxicity. As to conditions: mouse, TAMH cells; read-out: Ratio IC50/EC50. The essentials:
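Host-cell IC50 was measured by ATP-luminescence viability assay in TAMH hepatocytes (mean of n = 4 independent determinations) or AC10 cardiomyocytes. Each IC50 was divided by the K1 EC50, the concentration of chemoreversal agent that halves the chloroquine concentration needed for 50% parasite inhibition.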

Data set [28] concerns TAMH. Description: Cytotoxicity against TAMH assessed as reduction in cell viability by CellTiter-Glo assay. It counts as cell-based. Particulars: Mus musculus. The essentials:
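For TAMH (hepatocyte line) and AC10 (cardiomyocyte line), viability was read by ATP luminescence (CellTiter-Glo), and the value reported is IC50.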
A general note: ATP-based viability assays read luminescence as a measure of living cells.

With `CN1CCN(C2Cc3ccccc3Sc3ccccc32)CC1` (configuration not stated), the solubility result in [1] is given as “Insoluble”.

As usually defined, the pEC50 is the EC50 on a negative log10 scale, so that one unit is a factor of ten. Take `CN(C)C(=O)C(CCN1CCC(O)(c2ccc(Cl)cc2)CC1)(c1ccccc1)c1ccccc1` [LOPERAMIDE]: the Ratio IC50 was 0.64 in data set [2]; 0.74 in [5]; 0.59 in data set [12]; 3.4 in [13]; 0.79 in data set [14]; 0.64 in [15]. The “Ratio IC50” value amounted to 1.04 in data set [21]; 0.82 in data set [23]; 1.08 in data set [24]; 14 in data set [25]; 0.75 in data set [26]. Moreover, the outcome in [3], in data set [6], in data set [7], in data set [8], in [11] and in data set [16] was inactive. For the same compound, the outcome in data set [18], in [19] and in data set [20] was inactive. Also, the Papp at 6 h in data set [4] came to 16 ×10⁻⁶ cm/s. For the same compound, the Activity in data set [9] was 87.6%. Further, the Papp at 16 h in data set [10] came to 12.5 ×10⁻⁶ cm/s. In data set [17] (buffer, pH 7.4, 24 h), this compound returned a Kinetic_solubility of 410 µg/mL. The pEC50 in [22] is 6.16.

As for `CC(C)(C)OC(=O)N1CCN(C2Cc3ccccc3Sc3ccccc32)CC1` (configuration not stated), in [1], the solubility result is on record as “Insoluble”.

What is called pIC50 is the negative decadic logarithm of the IC50, by convention in mol/L. For `Ic1ccccc1CN[C@@H]1C2CCN(CC2)[C@@H]1C(c1ccccc1)c1ccccc1`, the Ratio IC50 in data set [2] is 0.2; in [5], 0.26; in data set [12], 0.59; in [13] it was 3.4; in [14], 0.28; in [15], 0.27. The “Ratio IC50” value in data set [21] is 1.09; in data set [23] it was 0.37; in data set [24] it was 1.07; in data set [25] it was 5; in data set [26] it was 0.26. The outcome in [3], in data set [6], in [7], in data set [8], in [11] and in [16] was inactive. Besides, the outcome in data set [18], in data set [19] and in [20] was inactive. In addition, the selectivity ratio in [27] turned out to be 175. In data set [4], the Papp at 6 h was determined as 10.4 ×10⁻⁶ cm/s. In data set [9], the Activity worked out at 80.5%. Moreover, in data set [10], the Papp at 16 h worked out at 8.24 ×10⁻⁶ cm/s. Further, in data set [17], the solubility kinetic at 24 h stood at 31 µg/mL (≈ 61 µM). Besides, the pEC50 in data set [22] was 7.01. For the same compound, the negative-log IC50 (pIC50) in [28] was 4.76.

Turning to `CN1CCN(C2Cc3ccccc3Sc3ccc(Cl)cc32)CC1` (configuration not stated) [CLOROTEPINE], the Ratio IC50 in data set [2] amounted to 0.87; in [5] it was 0.94; in data set [12], 1.12; in [13] it was 6.4; in data set [14], 1.09; in data set [15], 0.87. In addition, the “Ratio IC50” value was determined as 1.04 in data set [21]; 0.98 in data set [23]; 1.07 in data set [24]; 18.1 in data set [25]; 1.05 in [26]. The result in data set [3], in data set [6], in [7], in [8], in data set [11] and in data set [16] was inactive. For the same compound, the result in data set [18], in data set [19] and in data set [20] was inactive. In [9], the Activity worked out at 82.8%. Also, the solubility kinetic at 24 h in data set [17] was 34.9 µg/mL (≈ 101 µM). For the same compound, in data set [22], the pEC50 was 5.90.
